Laboratory results as given in ChEMBL document CHEMBL5058577, “EUbOPEN Chemogenomics Library 2 (Multiplex)” (2022).

System: Fibroblast
Test: Multiplex assay against human fibroblast
Assay type: toxicity, cell-based
In short: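 Four dyes were applied at seeding to live cells: Hoechst33342, BioTracker Green Microtubule Cytoskeleton Dye, MitoTracker Red and Annexin V Alexa Fluor 680. Imaging after compound addition used a CQ1 microscope at 37°C and 5% CO2. CellPathfinder machine-learning gating then sorted cells into Hoechst high-intensity objects or normal cells, normal cells into healthy, pyknosed or fragmented nuclei, and pyknosed cells into mitotic or apoptotic, with tubulin, mitochondrial-mass and membrane-permeability phenotypes given as per cents of healthy-nucleus cells.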

[1] = 12 h, 1 µM, compound concentration 1 uM, replicate 1
[2] = 12 h, 1 µM, compound concentration 1 uM, replicate 2
[3] = 12 h, 10 µM, compound concentration 10 uM, replicate 1
[4] = 12 h, 10 µM, compound concentration 10 uM, replicate 2
[5] = 24 h, 1 µM, compound concentration 1 uM, replicate 1
[6] = 24 h, 1 µM, compound concentration 1 uM, replicate 2
[7] = 24 h, 10 µM, compound concentration 10 uM, replicate 1
[8] = 24 h, 10 µM, compound concentration 10 uM, replicate 2
[9] = 48 h, 1 µM, compound concentration 1 uM, replicate 1
[10] = 48 h, 1 µM, compound concentration 1 uM, replicate 2
[11] = 48 h, 10 µM, compound concentration 10 uM, replicate 1
[12] = 48 h, 10 µM, compound concentration 10 uM, replicate 2

O=c1nc2[nH]c3ccccc3nc-2c(=O)[nH]1 [ALLOXAZINE]
Population Apoptotic (%) [1]: 56% | Population Fragmented Nuclei (%) [1]: 16% | Population Healthy Nuclei (%) [1]: 67% | Population Hoechst High Intensity Objects (%) [1]: 5% | Population Membrane Permeable-Phenotype (%) [1]: 0% | Population Mitochondria Different-Phenotype (%) [1]: 2% | Population Mitotic Cells (%) [1]: 43% | Population Normal (%) [1]: 94% | Population Pyknosed Nuclei (%) [1]: 16% | Population Tubulin-Different-Phenotype (%) [1]: 23% | Total Cell Count [1]: 193 | Population Apoptotic (%) [2]: 37% | Population Fragmented Nuclei (%) [2]: 26% | Population Healthy Nuclei (%) [2]: 50% | Population Hoechst High Intensity Objects (%) [2]: 3% | Population Membrane Permeable-Phenotype (%) [2]: 6% | Population Mitochondria Different-Phenotype (%) [2]: 3% | Population Mitotic Cells (%) [2]: 62% | Population Normal (%) [2]: 96% | Population Pyknosed Nuclei (%) [2]: 23% | Population Tubulin-Different-Phenotype (%) [2]: 33% | Total Cell Count [2]: 131 | Population Apoptotic (%) [3]: 33% | Population Fragmented Nuclei (%) [3]: 23% | Population Healthy Nuclei (%) [3]: 60% | Population Hoechst High Intensity Objects (%) [3]: 4% | Population Membrane Permeable-Phenotype (%) [3]: 3% | Population Mitochondria Different-Phenotype (%) [3]: 5% | Population Mitotic Cells (%) [3]: 66% | Population Normal (%) [3]: 95% | Population Pyknosed Nuclei (%) [3]: 15% | Population Tubulin-Different-Phenotype (%) [3]: 23% | Total Cell Count [3]: 158 | Population Apoptotic (%) [4]: 41% | Population Fragmented Nuclei (%) [4]: 41% | Population Healthy Nuclei (%) [4]: 38% | Population Hoechst High Intensity Objects (%) [4]: 1% | Population Mitochondria Different-Phenotype (%) [4]: 15% | Population Mitotic Cells (%) [4]: 58% | Population Normal (%) [4]: 98% | Population Pyknosed Nuclei (%) [4]: 20% | Population Tubulin-Different-Phenotype (%) [4]: 57% | Total Cell Count [4]: 86 | Population Apoptotic (%) [5]: 52% | Population Fragmented Nuclei (%) [5]: 17% | Population Healthy Nuclei (%) [5]: 69% | Population Hoechst High Intensity Objects (%) [5]: 3% | Population Membrane Permeable-Phenotype (%) [5]: 0% | Population Mitochondria Different-Phenotype (%) [5]: 2% | Population Mitotic Cells (%) [5]: 47% | Population Normal (%) [5]: 96% | Population Pyknosed Nuclei (%) [5]: 12% | Population Tubulin-Different-Phenotype (%) [5]: 21% | Total Cell Count [5]: 190 | Population Apoptotic (%) [6]: 36% | Population Fragmented Nuclei (%) [6]: 31% | Population Healthy Nuclei (%) [6]: 41% | Population Hoechst High Intensity Objects (%) [6]: 4% | Population Membrane Permeable-Phenotype (%) [6]: 2% | Population Mitochondria Different-Phenotype (%) [6]: 0% | Population Mitotic Cells (%) [6]: 63% | Population Normal (%) [6]: 95% | Population Pyknosed Nuclei (%) [6]: 27% | Population Tubulin-Different-Phenotype (%) [6]: 31% | Total Cell Count [6]: 114 | Population Apoptotic (%) [7]: 47% | Population Fragmented Nuclei (%) [7]: 19% | Population Healthy Nuclei (%) [7]: 64% | Population Hoechst High Intensity Objects (%) [7]: 3% | Population Membrane Permeable-Phenotype (%) [7]: 0% | Population Mitochondria Different-Phenotype (%) [7]: 2% | Population Mitotic Cells (%) [7]: 52% | Population Normal (%) [7]: 96% | Population Pyknosed Nuclei (%) [7]: 15% | Population Tubulin-Different-Phenotype (%) [7]: 22% | Total Cell Count [7]: 153 | Population Apoptotic (%) [8]: 64% | Population Fragmented Nuclei (%) [8]: 45% | Population Healthy Nuclei (%) [8]: 32% | Population Mitochondria Different-Phenotype (%) [8]: 7% | Population Mitotic Cells (%) [8]: 35% | Population Pyknosed Nuclei (%) [8]: 21% | Population Tubulin-Different-Phenotype (%) [8]: 50% | Total Cell Count [8]: 82 | Population Apoptotic (%) [9]: 71% | Population Fragmented Nuclei (%) [9]: 14% | Population Healthy Nuclei (%) [9]: 72% | Population Hoechst High Intensity Objects (%) [9]: 9% | Population Membrane Permeable-Phenotype (%) [9]: 0% | Population Mitochondria Different-Phenotype (%) [9]: 1% | Population Mitotic Cells (%) [9]: 28% | Population Normal (%) [9]: 90% | Population Pyknosed Nuclei (%) [9]: 13% | Population Tubulin-Different-Phenotype (%) [9]: 23% | Total Cell Count [9]: 178 | Population Apoptotic (%) [10]: 39% | Population Fragmented Nuclei (%) [10]: 30% | Population Healthy Nuclei (%) [10]: 48% | Population Hoechst High Intensity Objects (%) [10]: 3% | Population Membrane Permeable-Phenotype (%) [10]: 9% | Population Mitotic Cells (%) [10]: 60% | Population Normal (%) [10]: 96% | Population Pyknosed Nuclei (%) [10]: 20% | Population Tubulin-Different-Phenotype (%) [10]: 56% | Total Cell Count [10]: 114 | Population Apoptotic (%) [11]: 55% | Population Fragmented Nuclei (%) [11]: 26% | Population Healthy Nuclei (%) [11]: 61% | Population Hoechst High Intensity Objects (%) [11]: 6% | Population Membrane Permeable-Phenotype (%) [11]: 2% | Population Mitochondria Different-Phenotype (%) [11]: 3% | Population Mitotic Cells (%) [11]: 44% | Population Normal (%) [11]: 93% | Population Pyknosed Nuclei (%) [11]: 11% | Population Tubulin-Different-Phenotype (%) [11]: 29% | Total Cell Count [11]: 164 | Population Apoptotic (%) [12]: 45% | Population Fragmented Nuclei (%) [12]: 49% | Population Healthy Nuclei (%) [12]: 36% | Population Hoechst High Intensity Objects (%) [12]: 2% | Population Membrane Permeable-Phenotype (%) [12]: 3% | Population Mitochondria Different-Phenotype (%) [12]: 17% | Population Mitotic Cells (%) [12]: 54% | Population Normal (%) [12]: 97% | Population Pyknosed Nuclei (%) [12]: 13% | Population Tubulin-Different-Phenotype (%) [12]: 51% | Total Cell Count [12]: 81
